Activity calls are given as the source filed them. No cut-off for these calls is given here.
Columns and labels:
[1] = molecular target: Toll-like receptor 3 (Homo sapiens) (UniProt O15455); assay: Activation of human TLR3 expressed in HEK293 assessed as induction of NF-kappaB activity reporter gene assay; type: cell-based
[2] = molecular target: T1, Toll-like receptor 9 (Mus musculus) (UniProt Q9EQU3); assay: Activation of mouse TLR9 expressed in HEK293 assessed as induction of NF-kappaB activity reporter gene assay; type: cell-based
T1 sequence (whole entry): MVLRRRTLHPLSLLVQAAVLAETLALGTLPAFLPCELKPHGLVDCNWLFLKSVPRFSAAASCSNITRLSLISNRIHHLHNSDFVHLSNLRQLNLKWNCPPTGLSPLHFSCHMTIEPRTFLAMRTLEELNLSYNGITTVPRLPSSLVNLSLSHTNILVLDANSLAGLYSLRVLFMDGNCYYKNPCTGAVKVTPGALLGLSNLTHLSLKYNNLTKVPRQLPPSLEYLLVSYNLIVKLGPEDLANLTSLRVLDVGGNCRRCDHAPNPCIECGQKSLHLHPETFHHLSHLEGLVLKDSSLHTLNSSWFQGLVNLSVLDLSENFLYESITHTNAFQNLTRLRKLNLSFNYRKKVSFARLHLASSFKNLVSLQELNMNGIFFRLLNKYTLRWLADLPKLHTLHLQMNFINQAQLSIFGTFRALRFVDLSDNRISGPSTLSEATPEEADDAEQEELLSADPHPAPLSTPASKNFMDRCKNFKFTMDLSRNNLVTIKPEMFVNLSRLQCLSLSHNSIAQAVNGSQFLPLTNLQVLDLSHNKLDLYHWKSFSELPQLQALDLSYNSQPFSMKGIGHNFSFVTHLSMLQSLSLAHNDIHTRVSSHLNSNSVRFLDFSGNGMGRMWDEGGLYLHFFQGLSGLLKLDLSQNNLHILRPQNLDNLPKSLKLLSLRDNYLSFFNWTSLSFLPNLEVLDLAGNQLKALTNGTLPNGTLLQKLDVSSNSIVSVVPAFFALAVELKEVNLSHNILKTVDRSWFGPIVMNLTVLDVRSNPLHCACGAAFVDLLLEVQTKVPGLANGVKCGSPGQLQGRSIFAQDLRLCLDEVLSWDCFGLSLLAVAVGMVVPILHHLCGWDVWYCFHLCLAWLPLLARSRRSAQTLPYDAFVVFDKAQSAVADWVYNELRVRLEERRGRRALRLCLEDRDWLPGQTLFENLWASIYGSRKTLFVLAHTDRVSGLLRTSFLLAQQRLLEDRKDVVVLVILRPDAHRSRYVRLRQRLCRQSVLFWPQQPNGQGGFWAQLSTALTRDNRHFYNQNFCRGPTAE

[3] = test system: PBMC; assay: Immunomodulatory activity in human PBMC assessed as induction of IL12 at 100 ug/ml after 24 hrs; type: functional, cell-based
How it was run: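 Human PBMCs plated at 5 × 10^6 cells/mL; compounds dissolved in PBS added at various concentrations, 37 °C for 24 h. Supernatant cytokines/chemokines quantified with human Luminex multiplex kit.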

[4] = test system: PBMC; assay: Immunomodulatory activity in human PBMC assessed as induction of IFN-alpha at 100 ug/ml after 24 hrs

Toll-like receptor 3 (Homo sapiens), sequence (O15455 whole entry): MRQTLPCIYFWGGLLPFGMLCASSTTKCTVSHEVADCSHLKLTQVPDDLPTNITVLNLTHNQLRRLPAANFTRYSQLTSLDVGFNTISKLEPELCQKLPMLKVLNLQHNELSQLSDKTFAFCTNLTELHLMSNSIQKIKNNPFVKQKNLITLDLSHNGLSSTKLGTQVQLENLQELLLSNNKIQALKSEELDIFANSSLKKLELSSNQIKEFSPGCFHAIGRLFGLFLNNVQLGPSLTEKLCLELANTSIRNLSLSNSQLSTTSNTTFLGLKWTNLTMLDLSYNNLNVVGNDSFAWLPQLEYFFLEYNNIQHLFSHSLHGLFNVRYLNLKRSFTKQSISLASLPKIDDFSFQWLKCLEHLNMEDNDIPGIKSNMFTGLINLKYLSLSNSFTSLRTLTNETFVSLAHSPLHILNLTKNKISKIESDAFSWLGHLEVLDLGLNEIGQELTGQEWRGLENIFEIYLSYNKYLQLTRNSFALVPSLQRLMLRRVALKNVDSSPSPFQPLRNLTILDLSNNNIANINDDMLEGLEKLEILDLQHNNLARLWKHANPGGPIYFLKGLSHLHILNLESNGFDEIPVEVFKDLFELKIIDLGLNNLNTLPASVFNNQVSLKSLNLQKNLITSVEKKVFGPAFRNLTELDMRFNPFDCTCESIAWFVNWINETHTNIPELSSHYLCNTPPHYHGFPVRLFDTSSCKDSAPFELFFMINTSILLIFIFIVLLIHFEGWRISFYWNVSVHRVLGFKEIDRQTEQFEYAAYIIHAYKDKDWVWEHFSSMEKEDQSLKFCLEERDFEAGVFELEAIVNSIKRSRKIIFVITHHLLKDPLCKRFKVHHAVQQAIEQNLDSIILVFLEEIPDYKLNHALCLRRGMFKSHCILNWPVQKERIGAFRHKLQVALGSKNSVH

Activity [1]: inactive | Activity [2]: inactive
Compound: Nc1ccn([C@@H]2O[C@H](COP(=O)(S)O[C@H]3[C@@H](O)[C@H](n4cnc5c(N)ncnc54)O[C@@H]3COP(=O)(S)O[C@H]3[C@@H](O)[C@H](n4cnc5c(N)ncnc54)O[C@@H]3CO)[C@@H](OP(=O)(S)OC[C@H]3O[C@@H](n4ccc(=O)[nH]c4=O)[C@H](O)[C@@H]3OP(=O)(S)OC[C@H]3O[C@@H](n4ccc(=O)[nH]c4=O)[C@H](O)[C@@H]3OP(=O)(S)OC[C@H]3O[C@@H](n4ccc5c(=O)[nH]c(N)nc54)[C@H](O)[C@@H]3OP(=O)(S)OC[C@H]3O[C@@H](n4cnc5c(N)ncnc54)[C@H](O)[C@@H]3OP(=O)(S)OC[C@H]3O[C@@H](n4ccc5c(=O)[nH]c(N)nc54)[C@H](O)[C@@H]3OP(=O)(S)OC[C@H]3O[C@@H](n4ccc(N)nc4=O)[C@H](O)[C@@H]3OP(=O)(S)OC[C@H]3O[C@@H](n4ccc(=O)[nH]c4=O)[C@H](O)[C@@H]3OP(=O)(S)OC[C@H]3O[C@@H](n4ccc(=O)[nH]c4=O)[C@H](O)[C@@H]3OP(=O)(S)OCC(O)COP(=O)(S)O[C@H]3[C@@H](O)[C@H](n4ccc(=O)[nH]c4=O)O[C@@H]3COP(=O)(S)O[C@H]3[C@@H](O)[C@H](n4ccc(=O)[nH]c4=O)O[C@@H]3COP(=O)(S)O[C@H]3[C@@H](O)[C@H](n4ccc(N)nc4=O)O[C@@H]3COP(=O)(S)O[C@H]3[C@@H](O)[C@H](n4ccc5c(=O)[nH]c(N)nc54)O[C@@H]3COP(=O)(S)O[C@H]3[C@@H](O)[C@H](n4cnc5c(N)ncnc54)O[C@@H]3COP(=O)(S)O[C@H]3[C@@H](O)[C@H](n4ccc5c(=O)[nH]c(N)nc54)O[C@@H]3COP(=O)(S)O[C@H]3[C@@H](O)[C@H](n4ccc(=O)[nH]c4=O)O[C@@H]3COP(=O)(S)O[C@H]3[C@@H](O)[C@H](n4ccc(=O)[nH]c4=O)O[C@@H]3COP(=O)(S)O[C@H]3[C@@H](O)[C@H](n4ccc(N)nc4=O)O[C@@H]3COP(=O)(S)O[C@H]3[C@@H](O)[C@H](n4cnc5c(N)ncnc54)O[C@@H]3COP(=O)(S)O[C@H]3[C@@H](O)[C@H](n4cnc5c(N)ncnc54)O[C@@H]3CO)[C@H]2O)c(=O)n1 (some centres undefined)
Activity [3]: 527 pg/mL | IFN-alpha [4]: 106 pg/mL
